Assay results reported in PubChem BioAssay.
Values without a mark were called inactive. Inconclusive results are not listed. Active and inactive are the calls of the source.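 The calls were made as follows, unless noted: active = viability increase at or above a cutoff of the median across tested compounds plus 3 SD (cut at about 8.5% in these data, passing the limit was not always enough); inconclusive = some gains above the cutoff, reason not given; inactive = the rest.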

Legend:
[1] = OD615 S. cerevisiae growth inhibition, permissive medium, pilot counter-assay, permissive growth control for S. cerevisiae lifespan shortening project (AID 705;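 active = growth inhibition above 25% in both replicates, a cutoff set 3 SD above the mean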); details: OD615, 24 h, at 10 µM, stronger effect = higher value
In short: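 Material: engineered DeaD yeast; compound dosing: one dose 10 µM, DMSO 0.25% final; measure: yeast growth inhibition indicated by reduced 24 h OD615; detection: OD615 turbidity read; incubation: cells pre-grown 4 h, then 24 h compound exposure, 30 °C humidified; medium: permissive synthetic complete medium with raffinose and galactose carbon sources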

[2] = Restrictive medium S. cerevisiae growth inhibition, OD615, pilot screen of yeast lifespan reduction project, restrictive growth control (AID 706;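 active = growth inhibition above a set limit, 3 SD over mean compound inhibition, in both replicates, cut at about 43% in these data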;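 also: modified DeaD lifespan yeast strain shifted to restrictive glucose medium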); details: OD615, 48 h, at 10 µM, stronger effect = higher value
In short: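 material = engineered S. cerevisiae DeaD strain | medium = glucose-based CSMM-D restrictive medium | times = 4 h pre-incubation, 48 h exposure at 30 °C | technique = OD615 absorbance reading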

[3] = viability gain of MRP-1-high H69AR cells under doxorubicin, pilot screen, MRP-1 activator project, CellTiter-Glo, duplicate (AID 807); details: H69AR viability with doxorubicin, CellTiter-Glo luminescence; at 10 µM; stronger effect = higher value;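 also: compound pretreatment 18-22 h then 72 h combined with doxorubicin; 0% = doxorubicin alone and 100% = vehicle without doxorubicin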
[4] = growth suppression of beta-catenin knockout HCT116, pilot screen, human colon tumor cells (AID 823;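 active = cell viability at or below a set limit in both duplicate runs, the limit being the all-compound median minus 4 SD, cut at about 23% in these data, passing the limit was not always enough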;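 also: 0% = wells killed by 20 µM Hyamine and 100% = untreated DMSO cell wells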); details: CellTiter-Glo, 60 h, at 10 µM, stronger effect = lower value
[5] = growth suppression of PTEN-deleted HCT116, pilot screen, cell-based, HCT116 clonal line, CellTiter-Glo (AID 824;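 active = viability at or below 27.92% in each of two runs, the all-compound median minus 4 SD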;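 also: 0% = 20 µM Hyamine control and 100% = vehicle cell control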); details: 60 h, at 10 µM, stronger effect = lower value
[6] = inhibitors of the yeast RAM network, pilot screen, dse1pr::URA3 reporter, 5-FOA selection (AID 869;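 active = inhibition over a set limit, the all-compound mean plus 3 SD, in both replicate runs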;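 also: 0% = DMSO wells with no growth and 100% = 10 µM 1-NA-PP1 with full growth; RAM network block rescues cells from 5-FOA so hits raise OD615 growth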); details: S. cerevisiae dse1pr::URA3 5-FOA growth, OD615, 2 d; at 10 µM; stronger effect = higher value; strain carries analog-sensitive mutant Cbk1 kinase
[7] = RAM signaling pathway blockade in yeast – S. cerevisiae, Pdr1DBD-CYC8 efflux-inhibited sensitized strain, primary screen (AID 1298;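 active = RAM network inhibition above 8.4% in each of two replicates, 3 SD over the compound average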;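 also: 0% = DMSO untreated cells without growth and 100% = 10 µM 1-NA-PP1 full growth; higher means more yeast growth rescued from 5-FOA killing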); details: S. cerevisiae cbk1-as DSE1-URA3 strain, 5-FOA growth OD615, 2 d; at 50 µM; stronger effect = higher value

Row | Compound | growth inhibition [1] [%] | growth inhibition [2] | viability increase [3] [%] | viability [4] [%] | viability [5] [%] | inhibition [6] [%] | RAM network inhibition [7] [%]
1 | COc1ccc(Cl)cc1NC(=O)c1cnc2n(c1=O)CCS2 | -7.35 | 3.42% | -4.43 | 94.5 | 89.2 | 2.78 | 3.81
2 | COc1ccc(CNC(=O)c2ccc3c(c2)N(C)C(=O)CS3=O)cc1 (configuration not stated) | -1 | 7.29% | 1.48 | 103 | 97.3 | 1.41 | 2.04
3 | CCOC(=O)N(C)OC(=O)Nc1ccc(Cl)c(Cl)c1 | -17.1 | -20.5% | -0.16 | 95.6 | 90.8 | 0.52 | 5.93
4 | Cc1ccc(C(=O)N2CCN(c3ccccc3)CC2)cc1C | 3.37 | 8.08% | 0.84 | 101 | 97.7 | 0.13 | 2.03
5 | COc1cccc(C2NC(=O)NC(C)=C2C(=O)Nc2ccc(C)cc2)c1 (configuration not stated) | -9.18 | -12% | 1.54 | 106 | 97.6 | 0.285 | 3.39
6 | COCCN1C(=O)c2oc3ccccc3c(=O)c2C1c1ccc(O)c(OC)c1 (configuration not stated) | -9.35 | -0.41% | -3.27 | 97.5 | 93.2 | 0.49 | 8.37
7 | CC1(C)CC(=O)C2=C(C1)OC(N)=C(C#N)C2c1ccc(OC(=O)N2CCOCC2)cc1 (configuration not stated) | -8.71 | -10.3% | -1.1 | 100 | 105 | 1.12 | 0.1
8 | CCCCN(C)CCNC(=O)Cn1ncc2c(=O)oc3ccc(C)cc3c21 | -3.19 | 0.355% | -2.9 | 95.1 | 94.2 | 0.93 | 3.72
9 | COC(=O)c1c(NC(=O)c2nc3ccccc3s2)sc2c1CCN(C(C)=O)C2 | 7.87 | 1.73% | -6.02 | 71.7 | 68 | 4 | 5.96
10 | O=P(/C(=N/O)Sc1ccccc1)(N1CCOCC1)N1CCOCC1 | -7.6 | 1.87% | -4.88 | 90 | 97 | 0.62 | 4.34
11 | CCOc1ccc(S(=O)(=O)n2ccnc2)c2ccccc12 | -2.9 | 0.2% | -1.1 | 101 | 106 | 0.31 | 2.78
12 | COc1ccccc1C1N(c2cc(Cl)ccc2OC)C(=O)C2CCCN21 (configuration not stated) | 8.71 | 3.69% | -2.83 | 98.7 | 96.3 | 0.445 | 2.33
13 | COc1ccc(OC)c(-c2nc(C(N)=O)c3[nH]c(=O)n(-c4ccc(F)cc4)c3n2)c1 | -0.485 | -10.4% | -2.73 | 95.4 | 103 | 2.46 | 0.16
14 | CCCn1c(N2CCN(Cc3cccc(C)c3)CC2)nc2c1c(=O)[nH]c(=O)n2C | 5.6 | 2.15% | -5.06 | 89.3 | 82.8 | 1.34 | 2.5
15 | CCOc1ccc(N(CC(=O)NC2CCCC2)S(=O)(=O)c2c(C)noc2C)cc1 | -12.7 | -2.85% | -2.27 | 97.4 | 94.9 | 3.61 | 8.02
16 | COc1cc(OC)cc(C(=O)Nc2cccc(NC(C)=O)c2)c1 | -2.19 | -3.84% | -2.31 | 111 | 108 | 2.15 | 2.04
17 | CCSc1nnc(NC(=O)c2cc3c(s2)CCCC3)s1 | -3.65 | -0.425% | -1.67 | 54.3 | 60.2 | 2 | -1.29
18 | COc1ccc(N2C(=O)C3CCCN3C2c2cccc(C)c2)cc1 (configuration not stated) | 2.65 | 15% | -3.13 | 97.4 | 100 | 1.83 | -1.25

Row | Compound | growth inhibition [1] [%] | growth inhibition [2] | viability increase [3] [%] | viability [4] [%] | viability [5] [%] | inhibition [6] [%] | RAM network inhibition [7] [%]
19 | O=C(Cc1c(C(=O)O)[nH]c2ccccc12)NC1CCN(Cc2ccccc2)CC1 | -9.14 | -14.9% | 0.24 | 102 | 99.8 | 1.6 | -1.14
20 | CCOC(=O)Cn1c(=O)oc2cc(S(=O)(=O)NCc3ccccn3)ccc21 | -14 | -21.4% | -1.25 | 105 | 95.1 | 1.79 | 3.14
21 | COc1ccc(S(=O)(=O)N2CCN(Cc3c[nH]c4ccccc34)CC2)cc1 | -13.2 | -14.2% | -4.53 | 80.7 | 89.6 | 2.11 | 4.82
22 | O=C(c1ccc(S(=O)(=O)N2CCCCC2)cc1)N1CCN=C1SCc1cccnc1 | -1.57 | -2.72% | 1.27 | 89.4 | 89.3 | 1.77 | 4.85
23 | CCOC(=O)c1ccc2ncc(C(=O)OCC)c(NCCCN3CCOCC3)c2c1 | -4.12 | 8.23% | -5.66 | 81.2 | 84.5 | 0.495 | 0.57
24 | CCOC(=O)C1C(C)N=C2SCC(=O)N2C1c1cccc(Br)c1 (configuration not stated) | 9.43 | 51.2% (active) | -0.84 | 86.4 | 93.2 | 0.36 | 3.99
25 | COc1cccc(NC(=O)Cn2cnc3sc(C)c(S(=O)(=O)N4CCN(C)CC4)c3c2=O)c1 | -17.7 | -24.1% | -1.93 | 89 | 83.2 | 1.76 | 1.09
26 | CCN1C(=O)C(O)(CC(=O)c2ccc3c(c2)OCCO3)c2ccccc21 (configuration not stated) | -0.735 | -5.33% | -2.07 | 99.1 | 94 | 0.24 | 5.92
27 | COc1ccccc1OCC(=O)N(Cc1nc(-c2ccc(Cl)cc2)no1)C(C)C | -16.3 | -10.6% | 2.37 | 84.7 | 82.5 | 1.4 | 6.52
28 | CCOC(=O)C1CCCN(C(=O)Cn2nc(Cc3cccnc3)c3ccccc3c2=O)C1 (configuration not stated) | 3.18 | -7.92% | 1.09 | 99.5 | 102 | 2.21 | 2.19
29 | Cc1cccc(NC(=O)c2ccc(S(=O)(=O)N(C)C)cc2)c1 | -8.26 | -8.44% | -3.61 | 106 | 100 | 2.24 | 1.69
30 | Cc1cc(/C=N/n2cnnc2)c(C)n1-c1ccc(C(=O)O)cc1 | 5.52 | -2.69% | 1.76 | 102 | 99 | 0.98 | 2.56
31 | O=C(Nc1nnc(-c2ccccc2)s1)c1ccc(Cl)c(S(=O)(=O)N2CCOCC2)c1 | -16.8 | -5.79% | -1.65 | 100 | 96.2 | 2.61 | 1.72
32 | O=C(/C=N/O)Nc1ccccc1C(=O)O | -14.8 | -16.7% | -2.95 | 97.1 | 98.5 | 2.12 | 4.14
33 | O=P(O)(CN1CCCCC1)C1CCCCC1O (configuration not stated) | -11.2 | -3.29% | -1.71 | 105 | 104 | 0.06 | 1.57
34 | COCc1cc(C)nc(N2CCOCC2)c1C#N | -14.3 | 3.52% | -0.86 | 103 | 101 | 1.35 | 5.54
35 | Cc1noc(C)c1S(=O)(=O)N1CCC(C(=O)N2CCC(N3CCCCC3)CC2)CC1 | -7.79 | 2.65% | 0.18 | 101 | 102 | 1.78 | -0.93
36 | Cc1ccc(-c2nc(CS(=O)CC(=O)NCc3ccccn3)c(C)o2)cc1 (configuration not stated) | -5.48 | 7.86% | -1.49 | 92.2 | 90.7 | 0.745 | 1.38
